Rpn11 block: blocks the human proteasome subunit Rpn11. O00487. human 26S proteasome, Ub4-pepOG fluorescence polarization; 20S core pre-blocked with epoxomicin. inhibition, % at 20 µM. hit rate 0.59% among 360,000. AID 588493;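 active = inhibition at 20 µM, scaled to each plate's controls, above about 33%, limit read from the data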
Target sequence (O00487 whole entry, looked up): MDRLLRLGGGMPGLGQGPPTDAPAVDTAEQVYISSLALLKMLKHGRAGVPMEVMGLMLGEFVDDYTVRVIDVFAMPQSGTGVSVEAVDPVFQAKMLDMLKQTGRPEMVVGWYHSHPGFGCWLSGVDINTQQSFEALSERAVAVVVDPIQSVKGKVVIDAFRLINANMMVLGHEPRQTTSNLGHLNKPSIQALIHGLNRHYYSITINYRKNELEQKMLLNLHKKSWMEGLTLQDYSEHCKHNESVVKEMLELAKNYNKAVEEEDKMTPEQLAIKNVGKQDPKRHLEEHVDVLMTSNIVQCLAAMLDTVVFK
Neddylation inh: inhibitors of human cullin neddylation; P61081+Q13564; TR-FRET cullin neddylation, biochemical; inhibition, % at 25 µM; hit rate 0.58% among 360,000; AID 651699; in the data active = inhibition above about 36%
CSN deneddyl inh: CSN deneddylation inhibition; Q92905; Purified CSN, SCF-Nedd8-OG deneddylation, fluorescence polarization; inhibition, % at 12.5 µM; hit rate 0.38% among 360,000; AID 651999;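 active = pattern-corrected inhibition above about 35%, with an unprinted fluorescence ratio check between 0.5 and 1.5, limit read from the data, passing the limit was not always enough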
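Detection – fluorescence polarization · System – HEK293T-derived human Csn5 enzyme · Controls – substrate-only high control, full reaction low control · Timing – 90 min, room temperature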
HNF4A DNA FP: change in binding of human HNF4 alpha to DNA; hit rate 0.3% among 360,000; HNF4a-FITC DNA binding, fluorescence polarization, 1 h; activity change, % at 10 µM; in the data active = activity change above about 30%, passing the limit was not always enough
TPT1 inhibitor: C. albicans TPT1 enzyme inhibition | recombinant caTPT1, FP RNA substrate dephosphorylation | inhibition, % at 5 µM | hit rate 0.81% among 300,000 | AID 1962;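 active = inhibition above the mean of all tested compounds plus 3 SD, set per screening campaign, cut at about 24% in these data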
Rin1 Abl inh: blocks binding of human Rin1 to Abl | P00519+Q13671 | TR-FRET Rin1/Abl binding, biochemical | inhibition, % at 7.35 µM | hit rate 0.4% among 360,000; in the data active = inhibition above about 5%, passing the limit was not always enough
TPT1 inh confirm: TPT1 (C. albicans) inhibition, confirmation | shares compounds with TPT1 inhibitor | recombinant caTPT1, fluorescence polarization, RNase T1 coupled | inhibition, % at 5 µM | hit rate 74% among 2,400 | AID 2149;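 active = inhibition above the primary screen limit, the mean inhibition of all tested compounds plus 3 SD, cut at about 25% in these data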
RNase T1 inh: counter-screen for TPT1 inhibitors: inhibitors of Aspergillus oryzae RNase T1; shares compounds with TPT1 inhibitor; RNase T1 cleavage, fluorescence polarization, 1536-well; inhibition, % at 5 µM; hit rate 83% among 2,400; AID 2153;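 active = inhibition above the solvent-only control well mean plus 3 SD, limit set per screening run, cut at about 23% in these data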;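 also: inhibitors block cleavage so intact labeled substrate keeps polarization high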
Target sequence (P00651 whole entry, looked up): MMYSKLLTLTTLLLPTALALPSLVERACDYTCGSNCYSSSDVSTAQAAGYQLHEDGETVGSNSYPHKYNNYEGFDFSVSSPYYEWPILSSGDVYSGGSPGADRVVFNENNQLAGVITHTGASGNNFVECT
Rpn11 confirm: Rpn11 inhibition confirmation, single concentration. inhibition, % at 20 µM. hit rate 29% among 1,900. shares compounds with Rpn11 block. AID 602318. purified human 26S proteasome, Ub4-pepOG fluorescence polarization; proteasome pretreated with epoxomicin
MMP-2 counter: MMP-2 (human) inhibition counter-screen; shares compounds with Rpn11 block; recombinant MMP-2, FRET peptide cleavage fluorescence; inhibition, % at 20 µM; hit rate 4% among 1,900;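 also: human MMP-2 activated beforehand with APMA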
Thrombin inh: blocks bovine thrombin, flagging nonselective RPN11 hits | shares compounds with Rpn11 block | inhibition, % at 20 µM | hit rate 13% among 1,900 | bovine thrombin cleavage of Ub4-pepOG, fluorescence polarization;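 active = mean inhibition at least 40% at 20 µM, or signal 3 deviations below plate average, so some actives read negative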
Numbers stand for hits. This is a sample that favours compounds with a hit; in the whole collection about 2.4% have one here. Rule as the data show it, unless noted: active = inhibition above about 40%; inactive = the rest.

Cc1ccc(N2C(=O)NC(=O)/C(=C/c3cnc(-c4ccccc4)nc3)C2=O)cc1C was read as Rpn11 block inactive, Neddylation inh inactive, CSN deneddyl inh inactive, HNF4A DNA FP inactive, TPT1 inhibitor 25, Rin1 Abl inh inactive, TPT1 inh confirm inactive and RNase T1 inh inactive.
For CCN1C(=O)/C(=C/c2ccc(N(CC)CC)cc2OC)C(=O)NC1=S the results were Rpn11 block inactive, Neddylation inh inactive, CSN deneddyl inh inactive, HNF4A DNA FP inactive, TPT1 inhibitor 44, Rin1 Abl inh inactive, TPT1 inh confirm 95 and RNase T1 inh 101.
Cc1ccc(S(=O)(=O)NP(=O)(Oc2ccccc2)Oc2ccccc2)cc1 was read as Rpn11 block inactive, Neddylation inh inactive, CSN deneddyl inh inactive, HNF4A DNA FP inactive, TPT1 inhibitor 24, Rin1 Abl inh inactive, TPT1 inh confirm inactive and RNase T1 inh inactive.
For COc1ccc(Cn2c(N)c(C(=O)NCc3ccco3)c3nc4ccccc4nc32)cc1 the results were Rpn11 block 67, CSN deneddyl inh inactive, HNF4A DNA FP inactive, TPT1 inhibitor 48, Rin1 Abl inh inactive, TPT1 inh confirm inactive, RNase T1 inh inactive, Rpn11 confirm inactive, MMP-2 counter inactive and Thrombin inh inactive.
O=C1CC2OCC=C3CN4CCC56c7ccccc7N1C5C2C3CC46O (stereo not given) was read as Rpn11 block inactive, Neddylation inh inactive, CSN deneddyl inh inactive, HNF4A DNA FP inactive and Rin1 Abl inh inactive.
CCN(CC)c1ccc(C=C2C(=O)N(C)C(=S)N(C)C2=O)o1 was read as Neddylation inh inactive, CSN deneddyl inh inactive, HNF4A DNA FP inactive, TPT1 inhibitor 93, Rin1 Abl inh inactive, TPT1 inh confirm 102 and RNase T1 inh 112.
Screening O=C1NC(=O)C(=Cc2ccc(N3CCOCC3)o2)C(=O)N1 returned Neddylation inh inactive, CSN deneddyl inh inactive, HNF4A DNA FP inactive, TPT1 inhibitor 180, Rin1 Abl inh inactive, TPT1 inh confirm 146 and RNase T1 inh 144.
Screening CCN1C(=O)C(=C2C=C(C)N(Cc3ccco3)C(C)=C2)C(=O)N(CC)C1=S returned Rpn11 block inactive, Neddylation inh inactive, CSN deneddyl inh inactive, HNF4A DNA FP inactive, TPT1 inhibitor inactive and Rin1 Abl inh inactive.
For COc1cccc(-n2c(/C=C/c3ccccn3)nc3ccccc3c2=O)c1 the results were Rpn11 block inactive, Neddylation inh inactive, CSN deneddyl inh inactive, HNF4A DNA FP inactive and Rin1 Abl inh inactive.
Screening C=CCN1C(=O)/C(=C/c2cccs2)C(=O)NC1=S returned Rpn11 block inactive, Neddylation inh inactive, CSN deneddyl inh inactive, HNF4A DNA FP inactive, TPT1 inhibitor inactive and Rin1 Abl inh inactive.
CCCCCCn1c(O)c(C=NCCCn2ccnc2)c(=O)[nH]c1=O was read as Neddylation inh inactive, CSN deneddyl inh 53, HNF4A DNA FP 67, TPT1 inhibitor 134, Rin1 Abl inh inactive, TPT1 inh confirm 73 and RNase T1 inh 89.
Screening O=C1NC(=O)N(c2ccc3c(c2)OCO3)C(=O)/C1=C/c1ccc(N2CCCCC2)o1 returned Neddylation inh inactive, CSN deneddyl inh inactive, HNF4A DNA FP inactive, TPT1 inhibitor 132, Rin1 Abl inh inactive, TPT1 inh confirm 146 and RNase T1 inh 142.
`CS(=O)(=O)c1ccc(C2=C(CNC(=O)c3nccs3)[C@H]3CC[C@@H](C2)N3CCOc2ccccc2)cc1` gave Rpn11 block inactive, Neddylation inh inactive, CSN deneddyl inh inactive, HNF4A DNA FP inactive and Rin1 Abl inh inactive.
CCN(CC)c1ccc(/C=C2\C(=O)NC(=S)N(C)C2=O)o1 was read as Neddylation inh inactive, CSN deneddyl inh inactive, HNF4A DNA FP inactive, TPT1 inhibitor 123, Rin1 Abl inh inactive, TPT1 inh confirm 135 and RNase T1 inh 135.
For Cc1ccc(N2C(=O)NC(=O)/C(=C\c3ccsc3)C2=O)cc1C the results were TPT1 inhibitor 28, TPT1 inh confirm 52 and RNase T1 inh 66.
`O=P(NS(=O)(=O)c1ccccc1)(Oc1ccccc1)Oc1ccccc1` gave Rpn11 block inactive, Neddylation inh inactive, CSN deneddyl inh inactive, HNF4A DNA FP inactive, TPT1 inhibitor inactive and Rin1 Abl inh inactive.
For COc1cc(OC)c(OC)cc1/C=C1\C(=O)NC(=O)N(Cc2ccccc2)C1=O the results were Rpn11 block inactive, Neddylation inh inactive, CSN deneddyl inh inactive, HNF4A DNA FP inactive, TPT1 inhibitor inactive and Rin1 Abl inh inactive.
`C[C@H]1CN([C@@H](C)CO)C(=O)CCCn2nncc2CO[C@H]1CN(C)C(=O)Oc1ccc2ccccc2c1` gave Rpn11 block inactive, Neddylation inh inactive, CSN deneddyl inh inactive, HNF4A DNA FP inactive and Rin1 Abl inh inactive.
`CCOC(=O)c1sc(/N=C/c2c(O)n(-c3ccccc3)c(=O)[nH]c2=O)c(C#N)c1C` gave Rpn11 block inactive, Neddylation inh inactive, CSN deneddyl inh inactive, HNF4A DNA FP inactive, TPT1 inhibitor 32, Rin1 Abl inh inactive, TPT1 inh confirm inactive and RNase T1 inh inactive.
`CN(C)C=C1C(=O)N(C2CCCCC2)C(=O)N(C2CCCCC2)C1=O` gave Rpn11 block inactive, Neddylation inh inactive, CSN deneddyl inh inactive, HNF4A DNA FP inactive, TPT1 inhibitor 29, Rin1 Abl inh inactive, TPT1 inh confirm 43 and RNase T1 inh 58.
Cn1cc(C(=O)NCc2ccccc2)c2ccccc21 was read as Rpn11 block inactive, Neddylation inh inactive, CSN deneddyl inh inactive, HNF4A DNA FP inactive, TPT1 inhibitor 39, Rin1 Abl inh inactive, TPT1 inh confirm inactive and RNase T1 inh inactive.
For Cn1cc(C(=O)NC2CC2)c2ccccc21 the results were Rpn11 block inactive, Neddylation inh inactive, CSN deneddyl inh inactive, HNF4A DNA FP inactive, TPT1 inhibitor inactive and Rin1 Abl inh inactive.
Screening C=CCn1c(O)c(/C=C/C=Nc2ccccc2)c(=O)[nH]c1=O returned Rpn11 block 88, Neddylation inh inactive, CSN deneddyl inh inactive, HNF4A DNA FP inactive, TPT1 inhibitor 84, Rin1 Abl inh inactive, TPT1 inh confirm 107, RNase T1 inh 129, Rpn11 confirm 98, MMP-2 counter inactive and Thrombin inh inactive.
